Data from ChEMBL document CHEMBL3352121, “Modulation of Activity Profiles for Largazole-Based HDAC Inhibitors through Alteration of Prodrug Properties” (ACS Med Chem Lett, 2014).
The source made the active and inactive calls. The rule behind the calls is not given here.

What was measured:
Serum [1] = assay: Drug metabolism in mouse serum treated with largazole assessed as compound formation after 0.25 to 1440 mins by HPLC-MS method; type: ADME, cell-free
[2] = Drug level in human HCT116 cells protein lysate solution treated with 25 ug/mL compound 6 assessed as compound formation after 4 hrs by HPLC-MS method; type: ADME, cell-based; details: hct-116, 4 h
Histone deacetylase 11 = target: T1, Histone deacetylase 11 (Homo sapiens, UniProt Q96DB2); assay: Inhibition of HDAC11 (unknown origin) incubated for 3 hrs in presence of BSA and in absence of DTT by fluorescence assay
T1 sequence (Q96DB2 whole entry): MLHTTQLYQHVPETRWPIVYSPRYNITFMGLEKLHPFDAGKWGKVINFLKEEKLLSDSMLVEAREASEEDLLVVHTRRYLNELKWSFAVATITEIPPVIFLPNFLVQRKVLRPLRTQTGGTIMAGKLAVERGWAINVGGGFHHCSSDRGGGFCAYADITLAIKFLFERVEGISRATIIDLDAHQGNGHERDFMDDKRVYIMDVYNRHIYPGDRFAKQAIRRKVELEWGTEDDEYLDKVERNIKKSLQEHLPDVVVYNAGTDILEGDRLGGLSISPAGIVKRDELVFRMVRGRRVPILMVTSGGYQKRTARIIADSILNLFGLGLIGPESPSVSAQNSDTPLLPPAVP

[3] = Drug level in tumor of human HCT116 cells xenografted nu/nu mouse treated with 10 mg/kg, po largazole assessed as compound formation by HPLC-MS method; type: ADME, organism-based, Neoplasm, HCT-116; set-up: dose 10 mg/kg, route oral; details: in vivo
[4] = Drug level in human HCT116 cells protein lysate solution treated with 25 ug/mL largazole assessed as compound formation after 30 mins by HPLC-MS method; type: ADME, cell-based; details: hct-116, 0.5 h
[5] = Drug level in human HCT116 cells protein lysate solution treated with 25 ug/mL compound 4 assessed as compound formation after 1 hr by HPLC-MS method; type: ADME, cell-based; details: hct-116, 1 h
[6] = target: Histone deacetylase (Homo sapiens) (UniProt Q13547+O15379+Q9UBN7+Q92769+Q9UQL6+Q8WUI4+Q9BY41+Q96DB2+P56524+Q9UKV0+Q969S8); assay: Inhibition of HDAC in human HCT116 cells assessed as increase in histone H3 (Lys9/14) hyperacetylation at 320 pM to 10 uM after 8 to 24 hrs by immunoblotting method; type: cell-based; details: HCT-116
Summary of the method: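 HCT116 cells were treated across a dose range, then harvested at 8 and 24 h post-treatment. Cellular HDAC inhibition was read as histone H3 (Lys9/14) hyperacetylation by immunoblot.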

HCT-116 [7] = assay: In vivo inhibition of HDAC in tumor of human HCT116 cells xenografted nu/nu mouse assessed as increase in histone hyperacetylation at 50 mg/kg, po after 4 to 12 hrs by immunoblotting method; type: functional, organism-based; set-up: dose 50 mg/kg
Summary of the method: (§1)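 Mice bearing HCT116 xenografts were dosed intraperitoneally at 10 or 50 mg/kg, or orally at 50 mg/kg. Tumors were excised at 4, 12 and 24 h. Histone hyperacetylation in the tumors was assessed by immunoblot, n = 2.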

Serum [8] = assay: Drug metabolism in mouse serum assessed as largazole thiol formation after 0.25 to 1440 mins by HPLC-MS method; type: ADME, cell-free
HCT-116 [9] = assay: In vivo inhibition of HDAC in tumor of human HCT116 cells xenografted nu/nu mouse assessed as increase in histone hyperacetylation at 10 mg/kg, ip after 24 hrs by immunoblotting method; type: functional, organism-based; set-up: dose 10 mg/kg; summary of the method: as §1
[10] = Drug metabolism in human HCT116 cells protein lysate solution assessed as largazole thiol formation at 25 ug/mL after 4 hrs by HPLC-MS method; type: ADME, cell-based; details: hct-116, 4 h
HCT-116 [11] = assay: In vivo inhibition of HDAC in tumor of human HCT116 cells xenografted nu/nu mouse assessed as increase in histone hyperacetylation at 50 mg/kg, ip after 24 hrs by immunoblotting method; type: functional, organism-based; set-up: dose 50 mg/kg; summary of the method: as §1
[12] = Drug metabolism in tumor of human HCT116 cells xenografted nu/nu mouse assessed largazole thiol formation at 50 mg/kg, po by HPLC-MS method; details: in vivo

Compound	Drug metabolism (Serum [1])	Drug metabolism [2]	IC50 (Histone deacetylase 11) [nM]	Drug metabolism [3]	Drug metabolism [4]	Drug metabolism [5]	inhibition [6]	inhibition (HCT-116 [7])	Drug metabolism (Serum [8])	inhibition (HCT-116 [9])	Drug metabolism [10]	inhibition (HCT-116 [11])	Drug metabolism [12]
CC(C)[C@@H]1NC(=O)[C@]2(C)CSC(=N2)c2csc(n2)CNC(=O)C[C@@H](/C=C/CCS)OC1=O [LARGAZOLE THIOL]	metabolite_detected	metabolite_detected	3	metabolite_detected	metabolite_detected	metabolite_detected	–	–	–	–	–	–	–
CC(C)[C@@H]1NC(=O)[C@]2(C)CSC(=N2)c2csc(n2)CNC(=O)C[C@@H](/C=C/CCSSC[C@H](NC(=O)OC(C)(C)C)C(=O)O)OC1=O	–	–	–	–	–	–	Active	inactive	metabolite_notdetected	Active	metabolite_detected	Active	metabolite_notdetected
